Reference: ChEMBL document CHEMBL2046427, “Nonhematotoxic naphthalene diimide modified by polyamine: synthesis and biological evaluation” (J Med Chem, 2012)

Experiments:
HepG2 [1] = test: Cytotoxicity against human HepG2 cells after 48 hrs by MTT assay; type: functional, cell-based; conditions: HepG2, 48 h
How it was run: (§1)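 MTT conversion assay at 37 °C, 5% CO₂. […] Inhibition relative to untreated cells as 100%; IC50 by linear regression, mean of three independent experiments.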

MDA-MB-231 = test: Cytotoxicity against human MDA-MB-231 cells after 48 hrs by MTT assay; type: functional, cell-based; conditions: MDA-MB-231, 48 h; how it was run: as §1
K562 = test: Cytotoxicity against human K562 cells after 48 hrs by MTT assay; type: functional, cell-based; conditions: K562, 48 h; how it was run: as §1
HepG2 [2] = test: Cytotoxicity against human HepG2 cells assessed as cell nuclear shrinkage after 48 hrs by Hoechst 33342-based fluorescence-based high-content screening assay; type: functional
How it was run: (§2)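 HepG2 seeded 5 × 10³/well; after 12 h treated at 1, 5, 10, 15 and 30 μM for 48 h. Multiparameter cytotoxicity kit staining imaged by high-content screening: Hoechst 33342 for nuclear morphology, permeability dye (green nuclei) for membrane integrity, mitochondrial potential dye, and a weak-base dye for lysosomal mass/pH.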

HepG2 [3] = test: Cytotoxicity against human HepG2 cells assessed as mitochondrial permeability augmentation after 48 hrs by fluorescence-based high-content screening assay; type: functional, cell-based; how it was run: as §2
HepG2 [4] = test: Cytotoxicity against human HepG2 cells assessed as decrease in mitochondrial membrane potential after 48 hrs by fluorescence-based high-content screening assay; type: functional, cell-based; how it was run: as §2
HepG2 [5] = test: Cytotoxicity against human HepG2 cells assessed as acruement in lysosomal mass/pH after 48 hrs by fluorescence-based high-content screening assay; type: functional, cell-based; how it was run: as §2

SMILES	IC50 (HepG2 [1])	IC50 (MDA-MB-231)	IC50 (K562)	Activity (HepG2 [2])	Activity (HepG2 [3])	Activity (HepG2 [4])	Activity (HepG2 [5])
NCCCCNCCCCNCCCCN1C(=O)c2cccc3c(-c4ccccc4)ccc(c23)C1=O	32.1 µM	19.1 µM	14.2 µM	–	–	–	–
NCCCCNCCCCNCCCCN1C(=O)c2ccc3c4c(ccc(c24)C1=O)C(=O)N(CCCCNCCCCNCCCCN)C3=O	> 50 µM	> 50 µM	28 µM	–	–	–	–
CN(C)CCN1C(=O)c2cccc3c(-c4ccccc4)ccc(c23)C1=O	37 µM	39.2 µM	> 50 µM	Dose-dependent effect	Dose-dependent effect	Dose-dependent effect	Dose-dependent effect
NCCCCNCCCCN1C(=O)c2ccc3c4c(ccc(c24)C1=O)C(=O)N(CCCCNCCCCN)C3=O	43.8 µM	27.6 µM	41 µM	–	–	–	–
NCCCNCCCCNCCCN1C(=O)c2ccc(-c3ccc4c(c3)C(=O)N(CCCNCCCCNCCCN)C4=O)cc2C1=O	> 50 µM	> 50 µM	–	–	–	–	–
NCCCNCCCCN1C(=O)c2ccc3c4c(ccc(c24)C1=O)C(=O)N(CCCCNCCCN)C3=O	33.3 µM	20.2 µM	21.2 µM	–	–	–	–
NCCCCNCCCCN1C(=O)c2cccc3c(-c4ccccc4)ccc(c23)C1=O	17.1 µM	19.2 µM	14.4 µM	–	–	–	–
